Columns and labels:
Plasmodium falciparum = test: Effective dose against chloroquine-resistant Plasmodium falciparum FcB1R; assay type: functional
Procedure, shortened: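 Asynchronous cultures in human erythrocytes (0.5% parasitemia, 1% hematocrit) received serially diluted drug, DMSO ≤0.1%. After 24 h at 37 °C, 0.5 μCi [3H]hypoxanthine was added and incubation continued another 24 h. Growth inhibition was taken versus drug-free control, ED50 read from the concentration–response curve, and reported as mean of ≥3 independent experiments.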

[1] = target: T1, Glutathione reductase, mitochondrial (Homo sapiens) (UniProt P00390); test: Competitive inhibition of human Glutathione Reductase
T1 sequence (whole entry): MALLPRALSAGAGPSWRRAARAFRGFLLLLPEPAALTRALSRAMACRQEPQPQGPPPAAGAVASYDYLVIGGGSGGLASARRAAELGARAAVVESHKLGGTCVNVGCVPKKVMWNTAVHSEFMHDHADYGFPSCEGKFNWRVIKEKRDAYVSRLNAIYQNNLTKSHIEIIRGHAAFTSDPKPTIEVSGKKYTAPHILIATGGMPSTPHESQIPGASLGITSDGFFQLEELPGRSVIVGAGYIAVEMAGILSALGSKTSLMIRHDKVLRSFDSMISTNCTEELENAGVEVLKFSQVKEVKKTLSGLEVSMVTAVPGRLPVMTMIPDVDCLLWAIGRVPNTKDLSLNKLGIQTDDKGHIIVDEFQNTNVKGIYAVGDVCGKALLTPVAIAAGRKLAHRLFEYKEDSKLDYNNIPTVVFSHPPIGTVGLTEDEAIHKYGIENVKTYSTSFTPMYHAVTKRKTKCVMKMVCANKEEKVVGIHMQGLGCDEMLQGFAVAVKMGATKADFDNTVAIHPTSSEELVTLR

[2] = target: Glutathione reductase (Plasmodium falciparum 3D7) (UniProt O15770); test: Competitive inhibition of Plasmodium falciparum Glutathione Reductase; details: Plasmodium falciparum FcB1
Chain of Glutathione reductase (Plasmodium falciparum 3D7) (O15770 whole entry): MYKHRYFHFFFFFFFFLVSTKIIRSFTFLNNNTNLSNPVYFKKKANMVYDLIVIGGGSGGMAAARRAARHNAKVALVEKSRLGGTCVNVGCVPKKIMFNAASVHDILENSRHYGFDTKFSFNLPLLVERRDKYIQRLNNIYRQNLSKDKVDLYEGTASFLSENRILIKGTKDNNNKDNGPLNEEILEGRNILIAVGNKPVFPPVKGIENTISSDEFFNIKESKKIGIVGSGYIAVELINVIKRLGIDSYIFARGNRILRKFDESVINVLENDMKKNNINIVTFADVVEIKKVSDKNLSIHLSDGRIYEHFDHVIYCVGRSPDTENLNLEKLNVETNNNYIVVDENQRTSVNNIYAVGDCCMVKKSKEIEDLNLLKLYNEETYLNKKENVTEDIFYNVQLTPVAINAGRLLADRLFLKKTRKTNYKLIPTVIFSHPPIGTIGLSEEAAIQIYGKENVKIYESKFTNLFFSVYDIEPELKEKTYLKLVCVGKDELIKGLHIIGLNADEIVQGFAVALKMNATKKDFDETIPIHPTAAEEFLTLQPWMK

Glutathione reductase = Glutathione reductase (Plasmodium falciparum 3D7, UniProt O15770); test: In vitro inhibition of Plasmodium falciparum Glutathione Reductase; design: species or system FcB1
Chain of Glutathione reductase (O15770 whole entry): as above
Procedure, shortened: (§1)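 Recombinant purified GR (about 5 mU/ml) with 100 μM NADPH in 47 mM potassium phosphate, 200 mM KCl, 1 mM EDTA, pH 6.9, at 25 °C. Enzyme, NADPH and inhibitor are premixed and the reaction is started with 100 μM GSSG. NADPH loss is read at 340 nm. IC50 is taken from increasing inhibitor concentrations in 1% final DMSO, run in duplicate.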

[3] = target: T2, Glutathione reductase, mitochondrial (Homo sapiens, UniProt P00390); test: In vitro inhibition of human Glutathione Reductase; procedure, shortened: as §1
T2 sequence (P00390 whole entry): T1 sequence (whole entry)

[4] = read-out: ED50 (the source's name)

SMILES: CC1=C(CCC(=O)OCc2cc(NC(=O)CN3CCCCC3)cc(Nc3ccnc4cc(Cl)ccc34)c2)C(=O)c2ccccc2C1=O
- EC50 (Plasmodium falciparum; [4]): 144 µM

SMILES: CC1=C(CCCCC(=O)O)C(=O)c2c(O)cccc2C1=O
- Ki.c [1]: 1.1 µM
- Ki.c [2]: 2.4 µM
- EC50 (Plasmodium falciparum; [4]): 7.7 µM
- IC50 (Glutathione reductase): 2500 nM
- IC50 [3]: 1000 nM

SMILES: CC1=C(CCCCC(=O)OCc2cc(NC(=O)CN3CCCCC3)cc(Nc3ccnc4cc(Cl)ccc34)c2)C(=O)c2ccccc2C1=O
- EC50 (Plasmodium falciparum; [4]): 47 µM

SMILES: CC1=C(CCCCCNC(=O)OCc2cc(NC(=O)CN3CCCCC3)cc(Nc3ccnc4cc(Cl)ccc34)c2)C(=O)c2ccccc2C1=O
- EC50 (Plasmodium falciparum; read-out: ED50): 0.144 µM
